MC4R antag cAMP – blocks human MC4R cAMP signaling; 360,000 tested, 0.48% active; P32245; inhibition, % at 6.5 µM; MC4R-expressing cells, MTII-stimulated cAMP, LANCE TR-FRET;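 active = inhibition above its plate's cutoff, the mean of tested wells on that plate plus 3 SD, cut at about 29% in these data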;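 also: 0% = Melanotan II alone and 100% = Melanotan II plus saturating MCL0020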
Target sequence (P32245 whole entry, looked up): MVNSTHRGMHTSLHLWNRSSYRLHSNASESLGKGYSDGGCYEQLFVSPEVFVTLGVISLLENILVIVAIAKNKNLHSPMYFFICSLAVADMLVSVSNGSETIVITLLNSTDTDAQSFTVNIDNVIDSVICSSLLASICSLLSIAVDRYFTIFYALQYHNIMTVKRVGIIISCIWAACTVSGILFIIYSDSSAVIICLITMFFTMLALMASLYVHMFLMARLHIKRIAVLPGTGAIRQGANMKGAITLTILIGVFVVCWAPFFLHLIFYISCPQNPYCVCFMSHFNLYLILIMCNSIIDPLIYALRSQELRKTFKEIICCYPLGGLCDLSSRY
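Assay system: human MC4R-expressing U2OS cells; reagent: Melanotan II stimulation of cells; dosing: 6.5 µM single dose; timing: compound 30 min, challenge 1 h, detection 1 h; signal: TR-FRET cAMP assay; replicates: one well per compound, no replicates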
SMARCA2 activ – increases SMARCA2 function in MMTV reporter cells. MG213 cells, MMTV-luciferase reporter, dexamethasone, overnight. activation, % at 9.1 µM. 370,000 tested, 1% active. AID 652017; in the data active = activation above about 7.8%;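 also: 0% = vehicle wells and 100% = reference activator wells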
F508del corr – correctors of CFTR F508del function in bronchial epithelial cells; CFBE cells, YFP halide quenching; stimulated with forskolin plus potentiator P3; % fluorescence drop versus neutral controls; activity (quench increase), % at 7.58 µM; 350,000 tested, 0.36% active; AID 720511;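 active = mean added fluorescence quench of at least 8% versus neutral control, with both replicates also reaching 8%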;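 also: cells transiently co-express mutant CFTR-F508del with the halide-sensitive YFP; corrector assay measuring rescue of mutant channel to the surface after 24 h compound exposure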
MC4R barr agon – human MC4R agonism via beta-arrestin. U2OS MC4R beta-arrestin complementation, luminescence; percent of melanotan II response, DMSO zero. P32245. activation, % at 8.9 µM. AID 540308. 360,000 tested, 0.98% active;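 active = activation above a per-plate cutoff, the mean activation of sample wells on that plate plus 3 SD, cut at about 8% in these data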
SMARCA2 act conf – SMARCA2 activation, confirmation screen | shares compounds with SMARCA2 activ | 3,500 tested, 30% active | activation, % at 9.1 µM | AID 652260 | MG213 cells, MMTV-luciferase with dexamethasone, luminescence, overnight; MG213 cells expressing E1A, Rb sequestered; DMSO wells 0%, reference activator 100%;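 active = activation above its plate's cutoff, the mean activation of tested wells plus 3 SD, cut at about 7.9% in these data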
GAL4-VP16 Luc – counter-screen for SMARCA2 activators: GAL4-VP16 luciferase reporter activation; shares compounds with SMARCA2 activ; HEK293 GAL4-VP16 pG5luc reporter, luciferase luminescence; scaled: DMSO wells 0%, SAHA wells 100%; activation, % at 9.1 µM; 3,500 tested, 41% active; AID 686939;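 active = activation above the solvent-only control well mean plus 3 SD, averaged across control plates, cut at about 5.2% in these data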
An asterisk follows results filed as active; . = not tested or not shown. In the library only some 2.1% were active in any assay of this set; here they are far more common.

SMILES	MC4R antag cAMP	SMARCA2 activ	F508del corr	MC4R barr agon	SMARCA2 act conf	GAL4-VP16 Luc
O=C(c1cc(-c2ccc(Cl)cc2)on1)N1CCCCCC1	0	10*	-3	1	8.1*	9.2*
O=C(NC(=S)Nc1ccc2c(c1)OCCO2)c1ccccc1	3	9.7*	.	1	5	9.1*
O=C(NCCc1ccc(Cl)cc1)c1ccc2nc[nH]c2c1	-4	2	0	-1	.	.
COc1ccc2cc3cc(C(=O)NC(C)C)oc3nc2c1	3	9.1*	.	-2	5	5
COc1ccc(-c2cc(C(=O)N3CCCCC3)no2)cc1OC	2	8.7*	-3	-3	6	5.3*
C/C=C/c1cnc2c(c1)C(=O)N([C@H](C)CO)C[C@@H](C)[C@H](CN(C)C(=O)c1ccc3c(c1)OCO3)O2	.	.	-2	.	.	.
CO[C@@H]1CN(C)C(=O)c2cc(NS(=O)(=O)c3ccc(C)cc3)ccc2OC[C@H](C)NC[C@H]1C	.	.	-1	.	.	.
Cc1[nH]c2ccc(C(=O)OCCN(C)C)cc2c1C	-7	1	.	-2	.	.
COCC#Cc1cnc2c(c1)C(=O)N([C@H](C)CO)C[C@@H](C)[C@@H](CN(C)C(=O)CCN1CCCCC1)O2	.	.	-1	.	.	.
Cc1ccc(/C=C/c2nnc(-c3cccs3)o2)cc1	-9	11*	.	2	3	9.0*
CN1CCN(C(=O)C[C@H]2CC[C@@H]3[C@H](COC[C@H](O)CN3C(=O)C3CC3)O2)CC1	.	.	-2	.	.	.
C=CSc1sc(Cl)c(N2CCOCC2)c1[N+](=O)[O-]	0	-1	-2	0	.	.
N/C(=N\c1nc2ccccc2o1)NC(=O)c1cccc(Br)c1	9	-6	-3	-2	.	.
O=C(COc1ccc(-c2ccccc2)cc1)N/N=C/c1ccccc1Br	5	3	.	6	.	.
Cc1ccc(CNC(=O)Nc2ccccc2)cc1	3	8.7*	.	-1	5	11*
COc1cc2ccccc2cc1C(=O)NC1CCC(C)CC1 (configuration not stated)	-7	12*	-3	3	3	7.6*
O=C(C[C@H]1CC[C@@H](NS(=O)(=O)c2ccccc2)[C@@H](CO)O1)N1CCc2ccccc2C1	.	.	1	.	.	.
C=CCn1c(=O)c(C(=O)Nc2ccccc2S(N)(=O)=O)c(O)c2ccccc21	-5	11*	1	-2	16*	4
Cc1ccccc1Cn1cc(NS(=O)(=O)c2cn(C)nc2C)cn1	5	8.8*	1	0	-2	2
Cc1cc(C)c2nc(NC(=O)c3ccco3)sc2c1	1	6	-1	-2	.	.
O=C(N/N=C/C(Br)=C\c1ccccc1)c1n[nH]c2c1CCC2	-27	8.4*	.	-1	11*	21*
O=C(N/N=C/c1ccc(Cl)cc1Cl)c1n[nH]c2c1CCCC2	12	9.5*	.	0	6	8.0*
C[C@@H]1CCCCO[C@H](CN(C)C(=O)c2ccncc2)[C@H](C)CN([C@@H](C)CO)C(=O)c2cc(NS(=O)(=O)c3ccccc3)ccc2O1	.	.	1	.	.	.
Cc1ccc(NC(=O)NCCCCc2ccccc2)cc1	-2	3	0	2	.	.
CCS(=O)(=O)Nc1cccc(C2=NN(C(C)=O)C(c3cccs3)C2)c1 (configuration not stated)	15	2	0	-1	.	.
SMILES	MC4R antag cAMP	SMARCA2 activ	F508del corr	MC4R barr agon	SMARCA2 act conf	GAL4-VP16 Luc
O=C(NC(=S)Nc1ccc2c(c1)OCCO2)c1ccccc1F	10	3	-1	-2	.	.
O=[N+]([O-])c1ccc(N/N=C/C=C/c2ccco2)cc1	7	8.2*	-1	-2	3	6.5*
CC(=O)Nc1cccc(NC(=O)Cc2cccs2)c1	-5	2	-1	1	.	.
CSc1nc(C)cc(SCC(=O)Nc2ccc(Cl)cc2Cl)n1	7	8.0*	.	-1	0	0
CC1CCN(C(=S)NCCc2ccccc2)CC1	-10	8.7*	.	-1	11*	6.7*
Cc1ccc(N=Nc2[nH]c3ccccc3c2O)cc1	-1	9.1*	.	-4	14*	5
COc1ccc(NC(=S)NC(=O)c2ccc3c(c2)OCCO3)cc1	-5	11*	0	0	1	11*
COc1ccc2c(c1)C(=O)CC(c1ccc(OC)c(OC)c1)O2 (configuration not stated)	2	-5	0	0	.	.
